Assay results of several laboratories.
Organism: Staphylococcus aureus
Observed: microbial growth

| SMILES | method | strain | time | notes | MIC |
| --- | --- | --- | --- | --- | --- |
| O=C1NC(=O)/C(=C/c2ccc3c(c2)OC(F)(F)O3)S1 | – | NCTC8325 | – | – | > 30 µM |
| Cc1ccc(C)n1-c1ccc(C(=O)NNC=O)cc1 | broth dilution | ATCC11632 | 18 h | – | 16 µg/mL |
| CC1(C)S[C@@H]2[C@H](NC(=O)[C@H](N)c3ccccc3)C(=O)N2[C@H]1C(=O)O | broth dilution | 16339 | – | – | 64 µg/mL |
| CO[C@@H](C(N)=O)[C@H](NC(=O)c1ccc(NC(=O)c2ccc(C#N)cc2)cc1)C(=O)Nc1ccc(C(=O)Nc2ccc(C(=O)Nc3ccc(C(=O)O)cc3)c(O)c2OC(C)C)cc1 | – | ATCC29213 | – | – | < 0.03 µg/mL |
| CNc1cccc2cc(C(=O)NCc3ccc(C(=O)O)cc3)c(=O)[nH]c12 | – | ATCC29213 | – | – | > 64 µg/mL |
| O=C(O)CN1C(=O)/C(=C/c2c3ccccc3c(-c3ccc(N(c4ccccc4)c4ccccc4)cc3)c3ccccc23)NC1=S | broth dilution | ATCC6538 | – | – | > 1000 µg/mL |
| Cn1cc(C2=C(c3ccc(Cl)cc3Cl)C(=O)NC2=O)c2ccccc21 | – | NCTC8325 | – | – | > 30 µM |
| Cc1ccc2nc(-c3ccc(Cl)cc3)n(Cc3ccccc3Cl)c2c1 | broth dilution | ATCC29213 MSSA | – | – | 64 µg/mL |
| CC1(C)S[C@@H]2[C@H](NC(=O)[C@H](N)c3ccccc3)C(=O)N2[C@H]1C(=O)O | broth dilution | ATCC25923 | 16 h | – | 0.15 µg/mL |
| COc1cccc(OC)c1C(=O)N[C@@H]1C(=O)N2[C@@H]1SC(C)(C)[C@@H]2C(=O)O | – | 156 | – | clinical isolate | 25 µM |
| CC1(C)S[C@@H]2[C@H](NC(=O)COc3ccccc3)C(=O)N2[C@H]1C(=O)O | – | MRSA | 18 h | – | > 128 µg/mL |
| C#CCCC1(CCNC(=O)c2cc(Oc3ccc(NC(=O)Nc4ccc(Cl)c(C(F)(F)F)c4)cc3)ccn2)N=N1 | – | NCTC8325 | 24 h | – | 10 µM |
| C=CCn1c(-c2ccc(Cl)cc2)nc2ccccc21 | broth dilution | ATCC29213 MSSA | – | – | 64 µg/mL |
| CNC(=O)c1ccccc1Sc1ccc2c(/C=C/c3ccccn3)n[nH]c2c1 | – | NCTC8325 | – | – | > 30 µM |
| Clc1ccccc1-c1nc2ccccc2[nH]1 | broth dilution | ATCC29213 MSSA | – | – | 64 µg/mL |
| NCCCC[C@H](N)C(=O)Nc1ccc(-n2nc(C(F)(F)F)cc2-c2ccc3c(ccc4ccccc43)c2)cc1 | broth dilution | ATCC29213 | 24 h | – | 4 µg/mL |
| COC(=O)/C(C#N)=C1\Nc2ccccc2O1 | – | – | – | – | > 128 µg/mL |
| C=CCn1c(-c2ccc(Cl)c(Cl)c2)nc2ccccc21 | broth dilution | ATCC29213 MSSA | – | – | 64 µg/mL |
| Brc1cccc(NCc2ccc(Oc3ccccn3)cc2)c1 | – | – | – | – | > 3.1 µg/mL |
| C/C=C(\C)c1cc(O)c(C)c(OC(=O)c2c(C)cc(O)c(Cl)c2O)c1 | broth dilution | 16339 | – | – | 16 µg/mL |
| OCCn1cc(-c2cnc3nnn(Cc4ccc5ncccc5c4)c3n2)cn1 | – | NCTC8325 | – | – | > 30 µM |

| SMILES | method | strain | time | notes | MIC |
| --- | --- | --- | --- | --- | --- |
| Cc1ccc(C)n1-c1ccc(-c2nnc(-c3ccccc3Cl)[nH]2)cc1 | broth dilution | ATCC11632 | 18 h | – | 2 µg/mL |
| O=C1NC(=S)N/C1=C\c1ccc(-c2ccc(N(c3ccccc3)c3ccccc3)cc2)cc1 | broth dilution | ATCC25923 | – | – | > 1000 µg/mL |
| CC(C)Oc1c(NC(=O)c2ccc(NC(=O)[C@H](CC(N)=O)NC(=O)c3ccc(NC(=O)C(C)Oc4ccc(C#N)cc4)cc3)cc2)ccc(C(=O)Nc2ccc(C(=O)O)cc2)c1O (some centres unmarked) | – | ATCC29213 | – | – | > 64 µg/mL |
| CSc1nc(Cl)cc(Sc2nnc(-c3cc(C(F)(F)F)cc(C(F)(F)F)c3)[nH]2)n1 | – | 83254 | – | – | 2.1 µM |
| CCc1cnn2c(NCc3ccc[n+]([O-])c3)cc(N3CCCC[C@H]3CCO)nc12 | – | NCTC8325 | – | – | > 30 µM |
| CN[C@H](CC(C)C)C(=O)N[C@H]1C(=O)N[C@@H](CC(N)=O)C(=O)N[C@H]2C(=O)N[C@H]3C(=O)N[C@H](C(=O)N[C@H](C(=O)O)c4cc(O)cc(O)c4-c4cc3ccc4O)[C@H](O)c3ccc(c(Cl)c3)Oc3cc2cc(c3O[C@@H]2O[C@H](CO)[C@@H](O)[C@H](O)[C@H]2O[C@H]2C[C@](C)(N)[C@H](O)[C@H](C)O2)Oc2ccc(cc2Cl)[C@H]1O | broth dilution | ATCC43300 MRSA | 18 h | – | 1 µg/mL |
| O=C(Nc1cccc(NC(=O)Nc2ccc(Cl)c(C(F)(F)F)c2)c1)Nc1ccc(Cl)c(C(F)(F)F)c1 | – | NCTC8325 | 24 h | – | 1 µM |
| CC(C)Oc1c(NC(=O)c2ccc(NC(=O)[C@H](CC(N)=O)NC(=O)c3ccc(NC(=O)CCc4ccc(C#N)cc4)cc3)cc2)ccc(C(=O)Nc2ccc(C(=O)O)cc2)c1O | – | ATCC29213 | – | – | > 64 µg/mL |
| O=C1NC(=S)N/C1=C\c1ccc(-c2ccc(N(c3ccccc3)c3ccccc3)cc2)c2ccccc12 | broth dilution | ATCC6538 | – | – | > 1000 µg/mL |
| CN[C@H](CC(C)C)C(=O)N[C@H]1C(=O)N[C@@H](CC(N)=O)C(=O)N[C@H]2C(=O)N[C@H]3C(=O)N[C@H](C(=O)N[C@H](C(=O)O)c4cc(O)cc(O)c4-c4cc3ccc4O)[C@H](O)c3ccc(c(Cl)c3)Oc3cc2cc(c3O[C@@H]2O[C@H](CO)[C@@H](O)[C@H](O)[C@H]2O[C@H]2C[C@](C)(N)[C@H](O)[C@H](C)O2)Oc2ccc(cc2Cl)[C@H]1O | – | 10 | – | – | 2.2 µg/mL |
| CSc1ccc(/C=C/c2cc(/C=C3\Sc4ccccc4N3CCCN3CCCC3)c3ccccc3[n+]2C)cc1.[I-] | broth dilution | ATCCBAA44 | – | – | 32 µg/mL |
| C=CC1(C)CC(OC(=O)CSc2nc3ccccc3s2)C2(C)C(C)CCC3(CCC(=O)C32)C(C)C1O (centres unmarked) | – | – | – | – | 0.5 µg/mL |
| CC(C)Oc1c(NC(=O)c2ccc(NC(=O)[C@H](CC(N)=O)NC(=O)c3ccc(NC(=O)c4cc(C#N)cn4C)cc3)cc2)ccc(C(=O)Nc2ccc(C(=O)O)cc2)c1O | – | ATCC29213 | – | – | 64 µg/mL |
| O=C1C=CC(=O)c2c1ccc1c2[nH]c2ccccc21 | – | ATCC29213 | – | – | 4 µg/mL |
| CCCCCCC#Cc1cncc(-c2nnc(SCc3ccc(Cl)cc3)n2C2CC2)c1 | – | MRSA | – | drug-resistant strain | ≥ 20 µg/mL |
| O=C1NC(=O)/C(=C\c2ccc3nccnc3c2)S1 | – | NCTC8325 | – | – | > 30 µM |
| Fc1cccc(Cl)c1-c1nc2ccccc2[nH]1 | broth dilution | ATCC29213 MSSA | – | – | 64 µg/mL |
| COc1c(C)c(OS(=O)(=O)c2ccc3ccccc3c2)c(C)c(OS(=O)(=O)c2ccc3ccccc3c2)c1C(=O)/C=C/c1ccccc1 | broth dilution | ATCC25923 | – | – | 5000 µg/mL |
| C/C=C(\C)c1cc(OC(=O)c2c(C)c(Cl)c(O)c(Cl)c2O)c(C)c(O)c1C(=O)O | broth dilution | CCARM3090 | – | – | 64 µg/mL |
| CC1=NN(CNc2ccc(C(=O)O)cc2)C(=O)C1=NNn1c(-c2ccccc2)nc2ccccc2c1=O | broth dilution | – | 24 h | – | 50.5 µM |
